The structures appear in SMILES notation. Converted amounts (≈) assume the structure as drawn.

Data set [1] can be described thus: Cytotoxicity against human SV5A8 cells. In kind it is functional, cell-based. Put shortly:
(§1)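 Reporter cell lines 22C11 and 33.13 with control line 5A8; IC50 from means of at least two experiments; toxicity flagged as the minimal dose where cell killing appeared by Renilla luciferase signal.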

In data set [2] the target is Catenin beta-1 (Homo sapiens) (UniProt P35222). As to the kind of experiment: Inhibition of Beta-catenin/Tcf-4 pathway in human Tcf22C11 cell assessed as inhibition of reporter activity by cell-based reporter assay. On the technique in general: In a reporter assay the amount or activity of a reporter protein is the signal.
The target is the same in data set [3]. As to the kind of experiment: Inhibition of Beta-catenin/Tcf-4 pathway in human Tcf 33.13 cell assessed as inhibition of reporter activity by cell-based reporter assay.
The nature of data set [4]: Inhibition of […]/Tcf-4 pathway in human Tcf22C11 cell assessed as inhibition of reporter activity by cell-based reporter assay. The data set is classed as functional. Put shortly:
as §1

The nature of data set [5]: Inhibition of […]/Tcf-4 pathway in human Tcf 33.13 cell assessed as inhibition of reporter activity by cell-based reporter assay. In kind it is functional. Put shortly: as §1
Data set [6] can be described thus: Oral bioavailability in mouse at 25 mg/kg. The data set is classed as ADME, organism-based. Conditions: in vivo. A digest of the protocol:
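Female nude mice dosed orally at 25 mg/kg; oral bioavailability (%) determined from pharmacokinetic study.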

The nature of data set [7]: Plasma concentration in nude mouse at 50 mg/kg, po after 8 hrs. The data set is classed as ADME, organism-based. Details: dose 50 mg/kg, route oral. Put shortly:
(§2)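 Tumour-bearing nude mice (n = 4) given one oral dose (50 or 200 mg/kg); plasma and tumour drug concentrations (ng/mL) measured 8 h after dosing; tumour/plasma ratio calculated from these.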

The nature of data set [8]: Drug level in tumor of nude mouse bearing HT29 or HCT116 cells at 50 mg/kg, po after 8 hrs. Conditions: read-out: Ct. Set-up: dose 50 mg/kg, route oral. The data set is classed as ADME, organism-based, Neoplasm, HCT-116. Put shortly:
as §2

The nature of data set [9]: Ratio of Drug level in tumor to mouse plasma at 50 mg/kg, po. Put shortly: as §2
Data set [10] in a line: Plasma concentration in mouse at 200 mg/kg, po after 8 hrs. The data set is classed as ADME, organism-based. Set-up: dose 200 mg/kg, route oral. Put shortly: as §2
The nature of data set [11]: Drug level in tumor of nude mouse bearing HT29 or HCT116 tumor at 200 mg/kg, po after 8 hrs. The data set is classed as ADME, organism-based, Neoplasm. Conditions: read-out: Ct. Details: dose 200 mg/kg, route oral. A digest of the protocol: as §2
For the next data set, the system named is HT-29. The data set can be described thus: Antitumor activity against human HT-29 cells xenografted in nude mouse assessed as tumor growth inhibition at 200 mg/kg, po after 17 days. The settings on record: HT-29, 408 h, read-out: TGI. In kind it is functional. A digest of the protocol: (§3)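 Nude mice carrying subcutaneous HT29 or HCT116 tumours; oral dosing at 25, 50, 100 or 200 mg/kg once daily for 17 days; tumour volume measured; growth inhibition assessed at end of treatment.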
In general terms: A xenograft is tissue or cells of one species grown in another, often human tumour cells in immunodeficient mice.

Data set [12] can be described thus: Ratio of Drug level in tumor to mouse plasma at 200 mg/kg, po. A digest of the protocol:
as §2

The nature of data set [13]: Aqueous solubility at pH 7.4. In kind it is physicochemical. Put shortly:
(§4)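 Water solubility measured in µg/mL at pH 7.4 and at pH 3.0.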

A short description of data set [14]: Aqueous solubility at pH 3. In kind it is physicochemical. A digest of the protocol:
as §4

In the next data set the test system is HCT-116. As to the kind of experiment: Antitumor activity against human HCT116 cells xenografted in nude mouse assessed as tumor growth inhibition at 200 mg/kg, po after 17 days. The settings on record: HCT-116, 408 h, read-out: TGI. In kind it is functional. Put shortly: as §3

Regarding `Cc1ccc2c(NCc3ccc(NC(=O)C4CCN(Cc5ccccc5)CC4)cc3)nc(N3CCC(N4CCCC4)CC3)nc2c1`, the concentration for half-maximal inhibition (IC50) in data set [1] was greater than 8090 nM; in [2] it was 960 nM; in [3], 850 nM.

With `Cc1ccc2c(NCc3ccc(NC(=O)C4CCN(Cc5ncc[nH]5)CC4)cc3)nc(N(C)C)nc2c1`, the IC50 in data set [1], in data set [2] and in data set [3] was greater than 20000 nM each time.

With `Cc1ccc2c(NCc3ccc(NC(=O)C4CCN(C)CC4)cc3)nc(N(C)C)nc2c1`, the IC50 in data set [1] is greater than 17300 nM; in data set [2], 1920 nM; in data set [3], 1670 nM.

Consider `COc1ccc(CN2CCC(C(=O)Nc3ccc(CNc4nc(N(C)C)nc5cc(C)ccc45)cc3)CC2)cc1`, for which the IC50 in data set [1] is greater than 6180 nM; in data set [2], 520 nM; in data set [3], 450 nM.

Regarding `Cc1ccc2c(NCc3ccc(NC(=O)C4CCN(Cc5ccc(Cl)cn5)CC4)cc3)nc(N(C)C)nc2c1`, the 50% inhibitory concentration (IC50) in data set [4] is 570 nM; in data set [1], greater than 5400 nM; in data set [5], 410 nM.

Take `Cc1ccc2c(NCc3ccc(NC(=O)C4CCN(Cc5ccccc5)CC4)cc3)nc(N3CCCC3)nc2c1`: the IC50 in data set [1] was greater than 7790 nM; in data set [2], 660 nM; in data set [3], 790 nM.

On to `Cc1ccc2c(NCc3ccc(NC(=O)C4CCN(Cc5ccccc5)CC4)cc3)nc(N3CCC3)nc2c1`, for which the IC50 was greater than 8500 nM in data set [1], 1000 nM in data set [2] and 800 nM in data set [3].

Regarding `Cc1ccc2c(NCc3ccc(NC(=O)C4CCN(Cc5ccc(Cl)cc5)CC4)cc3)nc(N(C)C)nc2c1`, the results for the half-maximal inhibitory concentration (IC50) in [1], in data set [2] and in [3] were greater than 3180 nM, 390 nM and 320 nM, respectively.

With `Cc1ccc2c(NCc3ccc(NC(=O)C4CCN(C5CCCCC5)CC4)cc3)nc(N(C)C)nc2c1`, the half-maximal inhibitory concentration (IC50) in data set [1] was greater than 8320 nM; in [2], 750 nM; in data set [3] it was 810 nM.

In the case of `Cc1ccc2c(NCc3ccc(NC(=O)C4CCN(Cc5ccc(F)cc5)CC4)cc3)nc(N(C)C)nc2c1`, the IC50 in [1] was greater than 4820 nM; in data set [2] it was 220 nM; in data set [3], 190 nM. Also, in data set [6], the bioavailability came to 46%. The concentration at 8 h in data set [7] is 440 ng/mL; in data set [8], 70300 ng/mL. Moreover, the Ratio in data set [9] worked out at 220.

`Cc1ccc2c(NCc3ccc(NC(=O)C4CCN(CC(C)C)CC4)cc3)nc(N(C)C)nc2c1`: the IC50 in data set [1] is greater than 10500 nM; in data set [2], 650 nM; in [3], 960 nM.

Turning to `CCNc1nc(NCc2ccc(NC(=O)C3CCN(Cc4ccccc4)CC3)cc2)c2ccc(C)cc2n1`, the figures for the IC50 in data set [1], in data set [2] and in data set [3] were greater than 2140 nM, 1380 nM and 1130 nM, respectively.

Take `Cc1ccc2c(NCc3ccc(NC(=O)C4CCN(Cc5cccc(F)c5)CC4)cc3)nc(N(C)C)nc2c1`: the concentration for half-maximal inhibition (IC50) is greater than 4170 nM in data set [1], 330 nM in data set [2] and 350 nM in data set [3].

On to `CCCCN1CCC(C(=O)Nc2ccc(CNc3nc(N(C)C)nc4cc(C)ccc34)cc2)CC1`, for which the IC50 in data set [1] is greater than 10500 nM; in [2], 1470 nM; in data set [3], 1170 nM.

Regarding `Cc1ccc2c(NCc3ccc(NC(=O)C4CCN(Cc5ccc(F)cc5Cl)CC4)cc3)nc(N(C)C)nc2c1`, the half-maximal inhibitory concentration (IC50) in data set [1] is greater than 5910 nM; in [2] it was 520 nM; in data set [3], 210 nM.

`Cc1ccc2c(NCc3ccc(NC(=O)C4CCN(Cc5ccccc5)CC4)cc3)nc(N(C)C)nc2c1`: the IC50 was greater than 7050 nM in [1], 740 nM in data set [2] and 760 nM in data set [3]. This compound displayed a bioavailability in data set [6] of 41%. In addition, the concentration at 8 h is 2970 ng/mL in data set [10] and 90700 ng/mL in data set [11]. For the same compound, the inhibition in vivo at 200 mg/kg with HT-29 and in the data set with HCT-116 was 20% throughout. In data set [12], the Ratio was found to be 40. Besides, the solubility in [13] is 43 µg/mL (≈ 84.5 µM); in data set [14], greater than 100 µg/mL.

Take `Cc1ccc(CN2CCC(C(=O)Nc3ccc(CNc4nc(N(C)C)nc5cc(C)ccc45)cc3)CC2)cc1`: the IC50 in [1] is greater than 4150 nM; in [2], 470 nM; in data set [3] it was 500 nM.

In the case of `Cc1ccc2c(NCc3ccc(NC(=O)C4CCN(Cc5ccccc5)CC4)cc3)nc(N3CCN(C)CC3)nc2c1`, the half-inhibitory concentration (IC50) is greater than 17700 nM in data set [1], 1580 nM in data set [2] and 1320 nM in data set [3].

Take `Cc1ccc2c(NCc3ccc(NC(=O)C4CCN(Cc5ccccc5)CC4)cc3)nc(N3CCN[C@@H](C)C3)nc2c1`: the values for the IC50 in data set [1], in data set [2] and in [3] were greater than 8860 nM, 1920 nM and 1460 nM, respectively.

Take `CCN1CCN(c2nc(NCc3ccc(NC(=O)C4CCN(Cc5ccccc5)CC4)cc3)c3ccc(C)cc3n2)CC1`: the half-maximal inhibitory concentration (IC50) in data set [1] was greater than 13000 nM; in data set [2] it was 1260 nM; in data set [3] it was 1120 nM.

Take `CNc1nc(NCc2ccc(-c3ccccc3C(=O)OC)cc2)c2ccccc2n1`: in data set [2], the IC50 was determined as 600 nM.

Regarding `Cc1ccc2c(NCc3ccc(NC(=O)C4CCN(Cc5ccccc5)CC4)cc3)nc(N3CCCCCC3)nc2c1`, the values for the half-inhibitory concentration (IC50) in data set [1], in data set [2] and in data set [3] were greater than 6880 nM, 1040 nM and 960 nM, respectively.

On to `Cc1ccc2c(NCc3ccc(NC(=O)C4CCN(Cc5ccccc5)CC4)cc3)nc(N(C)CCCN(C)C)nc2c1`, for which the IC50 in [1] is greater than 8620 nM; in [2], 1410 nM; in data set [3], 1310 nM.

For `Cc1ccc2c(NCc3ccc(NC(=O)C4CCN(Cc5ccccc5)CC4)cc3)nc(N3CCNC(CCO)C3)nc2c1` (configuration not stated), the IC50 in data set [1] is greater than 8420 nM; in data set [2], 2270 nM; in [3] it was 2120 nM.

Turning to `Cc1ccc2c(NCc3ccc(NC(=O)C4CCN(Cc5ccccc5)CC4)cc3)nc(N(C)CCN(C)C)nc2c1`, the IC50 is greater than 8830 nM in data set [1], 2260 nM in data set [2] and 1440 nM in data set [3].

Turning to `Cc1ccc2c(NCc3ccc(NC(=O)C4CCN(C(=O)OC(C)(C)C)CC4)cc3)nc(N(C)C)nc2c1`, the IC50 in data set [1] was greater than 4820 nM; in [2], 760 nM; in data set [3], 850 nM.

On to `Cc1ccc2c(NCc3ccc(NC(=O)C4CCN(Cc5ccccc5F)CC4)cc3)nc(N(C)C)nc2c1`, for which the half-maximal inhibitory concentration (IC50) in [1] was greater than 6670 nM; in data set [2], 530 nM; in [3] it was 320 nM.

Regarding `Cc1ccc2c(NCc3ccc(NC(=O)C4CCN(Cc5ccco5)CC4)cc3)nc(N(C)C)nc2c1`, the figures for the IC50 in data set [1], in data set [2] and in data set [3] were greater than 20000 nM, 1830 nM and 1930 nM, respectively.

As to `Cc1ccc2c(NCc3ccc(NC(=O)C4CCN(Cc5ccncc5)CC4)cc3)nc(N(C)C)nc2c1`, the IC50 in data set [4] was 1180 nM; in [1], greater than 8070 nM; in [5] it was 900 nM.

By IC50 is commonly meant the concentration that gives 50% inhibition. The bioavailability is dose-corrected exposure relative to a reference, in per cent. A higher bioavailability goes with good availability. By solubility is commonly meant the concentration that dissolves in the medium under given conditions. A higher solubility goes with a readily soluble substance.

These data come from ChEMBL document CHEMBL1155327, “2,4-Diamino-quinazolines as inhibitors of beta-catenin/Tcf-4 pathway: Potential treatment for colorectal cancer” (Bioorg Med Chem Lett, 2009).
